The species named for data set [1] is Homo sapiens. The data set is described as follows: Selectivity ratio of IC50 for recombinant human GST-tagged EGFR (668 to 1210 residues) expressed in baculovirus expression system to IC50 for recombinant human GST-tagged EGFR L858R/T790M double mutant expressed in baculovirus expression system. The essentials: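 ELISA-based EGFR tyrosine kinase assay run on wild-type and L858R/T790M enzymes. IC50 values come from at least three independent determinations, reported as means ± SD. Selectivity is the wild-type IC50 divided by the L858R/T790M IC50.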

The next data set relates to NCI-H1975. The data set is described as follows: Antiproliferative activity against human NCI-H1975 cells harboring EGFR L858R/T790M double mutant after 72 hrs by SRB assay. It counts as functional, cell-based. The settings on record: NCI-H1975, 72 h. In short, it runs like this:
(§1)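 Cell growth inhibition measured by sulforhodamine B colorimetric assay in H1975 (EGFR L858R/T790M) and A431 (overexpressed wild-type EGFR) cells; IC50 values are means ± SD of at least three independent determinations. Selectivity is taken as the A431:H1975 IC50 ratio.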
Background: In SRB staining, fixed cells bind dye roughly in proportion to their protein.

The nature of data set [2]: Aqueous solubility in pH 7.4 PBS buffer by UV-Visible spectrophotometric method. It counts as physicochemical. The essentials: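 Solubility determined in 0.1 M PBS, pH 7.4, by UV-visible spectrophotometry.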
The species named for data set [3] is Homo sapiens. The data set is described as follows: Selectivity index, ratio of IC50 for human A431 cells harboring wild type EGFR to IC50 for human NCI-H1975 cells harboring EGFR L858R/T790M double mutant. The essentials:
as §1

A further data set deals with A-431. The data set is described as follows: Cytotoxicity against human A431 cells harboring wild type EGFR assessed as reduction in cell viability after 72 hrs by SRB assay. The class given is cell-based. The settings on record: A-431, 72 h. In short, it runs like this: as §1
In data set [4] the target is Epidermal growth factor receptor (Homo sapiens, UniProt P00533, L858R/T790M). The data set is described as follows: Inhibition of recombinant human GST-tagged EGFR L858R/T790M double mutant expressed in baculovirus expression system using Poly(Glu,Tyr)4:1 as substrate after 1 hr by ELISA. On the technique in general: ELISA stands for enzyme-linked immunosorbent assay.
Epidermal growth factor receptor (Homo sapiens, UniProt P00533, L858R/T790M), sequence (P00533 25-1210 T790M/L858R limits assumed): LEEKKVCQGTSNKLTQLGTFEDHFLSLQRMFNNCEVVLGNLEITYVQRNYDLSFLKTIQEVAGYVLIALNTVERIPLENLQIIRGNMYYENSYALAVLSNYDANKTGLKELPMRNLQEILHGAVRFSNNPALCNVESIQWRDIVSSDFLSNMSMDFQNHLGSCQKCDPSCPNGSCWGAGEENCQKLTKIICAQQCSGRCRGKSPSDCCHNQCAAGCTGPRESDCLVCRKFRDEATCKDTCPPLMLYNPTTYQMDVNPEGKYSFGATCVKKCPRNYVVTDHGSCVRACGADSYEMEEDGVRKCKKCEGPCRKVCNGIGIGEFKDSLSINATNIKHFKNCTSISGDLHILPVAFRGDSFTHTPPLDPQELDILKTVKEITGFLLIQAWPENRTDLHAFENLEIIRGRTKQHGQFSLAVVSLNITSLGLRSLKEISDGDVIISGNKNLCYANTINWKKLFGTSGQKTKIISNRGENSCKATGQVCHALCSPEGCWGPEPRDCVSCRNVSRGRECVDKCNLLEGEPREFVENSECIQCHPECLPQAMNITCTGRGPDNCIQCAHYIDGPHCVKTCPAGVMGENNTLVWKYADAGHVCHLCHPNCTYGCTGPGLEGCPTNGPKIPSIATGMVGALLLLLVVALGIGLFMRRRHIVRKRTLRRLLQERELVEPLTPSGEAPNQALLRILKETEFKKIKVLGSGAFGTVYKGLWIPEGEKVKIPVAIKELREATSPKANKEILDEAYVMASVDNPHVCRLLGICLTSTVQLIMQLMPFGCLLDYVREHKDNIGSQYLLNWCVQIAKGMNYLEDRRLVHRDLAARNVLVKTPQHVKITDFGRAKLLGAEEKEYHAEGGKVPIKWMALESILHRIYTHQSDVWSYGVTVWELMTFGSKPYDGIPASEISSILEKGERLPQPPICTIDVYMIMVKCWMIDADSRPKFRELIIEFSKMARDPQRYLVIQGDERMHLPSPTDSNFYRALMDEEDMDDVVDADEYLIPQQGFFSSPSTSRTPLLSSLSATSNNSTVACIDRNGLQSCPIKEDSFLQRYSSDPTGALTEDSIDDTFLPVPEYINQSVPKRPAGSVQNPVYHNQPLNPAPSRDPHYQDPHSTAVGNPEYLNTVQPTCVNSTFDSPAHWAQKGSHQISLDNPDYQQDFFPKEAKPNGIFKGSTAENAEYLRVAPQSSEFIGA

In data set [5] the target is Epidermal growth factor receptor (Homo sapiens, UniProt P00533). Briefly: Inhibition of recombinant human GST-tagged EGFR (668 to 1210 residues) expressed in baculovirus expression system using Poly(Glu,Tyr)4:1 as substrate after 1 hr by ELISA.
Epidermal growth factor receptor (Homo sapiens, UniProt P00533), sequence (P00533 whole entry, the tested form may be a part): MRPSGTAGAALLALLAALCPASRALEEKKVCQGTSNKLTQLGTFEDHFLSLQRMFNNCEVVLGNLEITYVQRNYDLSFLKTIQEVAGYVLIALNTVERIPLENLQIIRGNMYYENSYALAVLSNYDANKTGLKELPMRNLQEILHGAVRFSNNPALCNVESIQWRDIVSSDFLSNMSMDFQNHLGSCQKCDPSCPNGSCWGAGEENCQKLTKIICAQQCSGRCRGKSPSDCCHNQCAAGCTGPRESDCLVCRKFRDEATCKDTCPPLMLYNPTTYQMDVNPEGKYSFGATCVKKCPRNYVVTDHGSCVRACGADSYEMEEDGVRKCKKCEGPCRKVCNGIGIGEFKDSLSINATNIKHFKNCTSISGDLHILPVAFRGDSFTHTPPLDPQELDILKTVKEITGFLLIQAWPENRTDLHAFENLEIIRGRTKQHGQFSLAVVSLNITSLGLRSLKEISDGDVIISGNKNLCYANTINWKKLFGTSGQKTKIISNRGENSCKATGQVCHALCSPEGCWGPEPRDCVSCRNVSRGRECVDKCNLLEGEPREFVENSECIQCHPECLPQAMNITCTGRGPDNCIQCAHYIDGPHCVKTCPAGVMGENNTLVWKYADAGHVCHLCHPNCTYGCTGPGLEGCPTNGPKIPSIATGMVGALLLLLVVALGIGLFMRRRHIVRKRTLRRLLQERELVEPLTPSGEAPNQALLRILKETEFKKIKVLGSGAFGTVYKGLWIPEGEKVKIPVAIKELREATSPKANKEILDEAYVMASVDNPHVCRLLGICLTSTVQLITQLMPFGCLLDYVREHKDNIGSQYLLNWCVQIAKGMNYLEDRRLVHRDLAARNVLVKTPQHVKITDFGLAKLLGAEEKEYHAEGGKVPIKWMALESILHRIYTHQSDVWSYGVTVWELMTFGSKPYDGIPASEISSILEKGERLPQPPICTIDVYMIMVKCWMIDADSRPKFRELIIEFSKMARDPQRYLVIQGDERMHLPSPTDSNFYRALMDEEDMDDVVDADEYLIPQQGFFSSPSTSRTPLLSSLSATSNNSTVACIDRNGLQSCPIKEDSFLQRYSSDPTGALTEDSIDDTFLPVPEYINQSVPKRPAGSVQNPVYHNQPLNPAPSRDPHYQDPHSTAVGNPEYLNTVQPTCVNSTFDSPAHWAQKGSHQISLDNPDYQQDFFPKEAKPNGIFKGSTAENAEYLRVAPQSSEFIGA

Molecules are shown by their SMILES. In brackets after ≈: the same amount, converted by molar mass.

For the compound `C=CC(=O)Nc1cccc(-n2c(=O)n(C(C)C)c(=O)c3cnc(Nc4ccc(N(C)CCN(C)C)cc4OC)nc32)c1`, the Ratio IC50 was determined as 7.6 in the data set listed under Homo sapiens [1] and 14 in the data set listed under Homo sapiens [3]. Also, the IC50 in the data set with NCI-H1975 stood at 138 nM; in the data set with A-431, 1950 nM; in data set [4] it was 16 nM; in data set [5], 121 nM. The compound further had a solubility in data set [2] of 1050 µg/mL (≈ 1840 µM).
On to `C=CC(=O)Nc1cccc(Nc2nc(Nc3ccc(N4CCN(C(C)=O)CC4)cc3OC)ncc2C(F)(F)F)c1` [ROCILETINIB], for which the half-inhibitory concentration (IC50) in the data set with NCI-H1975 was found to be 31 nM; in the data set with A-431 it was 641 nM.
As to `C=CC(=O)Nc1cccc(-n2c(=O)n(C(C)C)c(=O)c3cnc(Nc4ccc(N5CCC(N(C)C)CC5)cc4OC)nc32)c1`, the Ratio IC50 in the data set filed under Homo sapiens [1] amounted to 25. In addition, the IC50 is 50 nM with NCI-H1975, more than 10000 nM in the data set on A-431, 0.8 nM in data set [4] and 20 nM in data set [5]. The compound further came in with a solubility in data set [2] of 176 µg/mL (≈ 294 µM).
Take `C=CC(=O)Nc1cccc(-n2c(=O)n(C)c(=O)c3cnc(Nc4ccc(N5CCSCC5)cc4OC)nc32)c1`: the Ratio IC50 in the data set listed under Homo sapiens [1] came to 3.5; in the data set filed under Homo sapiens [3], 15. The IC50 in the data set on NCI-H1975 was determined as 573 nM; in the data set with A-431 it was 8370 nM; in data set [4], 91 nM; in data set [5], 314 nM. In data set [2], this compound gave a solubility of 45 µg/mL (≈ 82.5 µM).
With `C=CC(=O)Nc1cccc(-n2c(=O)n(C(C)C)c(=O)c3cnc(Nc4ccc(N5CCN(C)CC5)c(OC)c4)nc32)c1`, the results for the Ratio IC50 in the data set listed under Homo sapiens [1] and in the data set listed under Homo sapiens [3] were 18 and 28, respectively. The IC50 with NCI-H1975 turned out to be 37 nM; in the data set on A-431, 1050 nM; in data set [4], 6.8 nM; in data set [5], 119 nM. Besides, in data set [2], the solubility turned out to be 309 µg/mL (≈ 541 µM).
For `C=CC(=O)Nc1cccc(-n2c(=O)n(C)c(=O)c3cnc(Nc4ccc(N5CCN(C(C)=O)CC5)cc4OC)nc32)c1`, the Ratio IC50 in the data set listed under Homo sapiens [1] was found to be 3.9. In addition, the 50% inhibitory concentration (IC50) was more than 10000 nM with NCI-H1975, more than 10000 nM with A-431, 46 nM in data set [4] and 180 nM in data set [5]. Further, the solubility in data set [2] is less than 10 µg/mL.
Consider `C=CC(=O)Nc1cccc(-n2c(=O)n(C(C)C)c(=O)c3cnc(Nc4ccc(N5CCN(C)CC5)c(C)c4)nc32)c1`, for which the Ratio IC50 in the data set filed under Homo sapiens [1] is 34; in the data set listed under Homo sapiens [3] it was 40. In addition, the IC50 in the data set on NCI-H1975 was found to be 24 nM; in the data set on A-431, 954 nM; in data set [4] it was 1 nM; in data set [5], 34 nM. This compound also displayed a solubility in data set [2] of 280 µg/mL (≈ 505 µM).
As for `C=CC(=O)Nc1cccc(-n2c(=O)n(C)c(=O)c3cnc(Nc4ccccc4)nc32)c1`, in the data set filed under Homo sapiens [1], the Ratio IC50 amounted to 1.2. Moreover, the IC50 was 9260 nM in the data set on NCI-H1975, more than 10000 nM in the data set with A-431, 68 nM in data set [4] and 82 nM in data set [5]. For the same compound, in data set [2], the solubility is less than 10 µg/mL.
As for `C=CC(=O)Nc1cccc(-n2c(=O)n(C)c(=O)c3cnc(Nc4ccc(N5CCOCC5)cc4OC)nc32)c1`, the Ratio IC50 in the data set listed under Homo sapiens [1] came to 4.9. Also, the IC50 in the data set on NCI-H1975 is more than 10000 nM; with A-431, more than 10000 nM; in data set [4] it was 70 nM; in data set [5], 341 nM. In data set [2], this compound yielded a solubility of 61 µg/mL (≈ 115 µM).
With `C=CC(=O)Nc1cccc(-n2c(=O)n(C(C)C)c(=O)c3cnc(Nc4ccc(OCCN(C)C)cc4OC)nc32)c1`, the Ratio IC50 in the data set listed under Homo sapiens [1] was 2; in the data set filed under Homo sapiens [3], 36. The concentration for half-maximal inhibition (IC50) with NCI-H1975 stood at 99 nM; in the data set on A-431 it was 3600 nM; in data set [4], 115 nM; in data set [5], 227 nM. The same compound showed a solubility in data set [2] of 647 µg/mL (≈ 1160 µM).
Regarding `C=CC(=O)Nc1cccc(-n2c(=O)n(CCC)c(=O)c3cnc(Nc4ccc(N5CCC(N(C)C)CC5)cc4OC)nc32)c1`, the Ratio IC50 amounted to 33 in the data set filed under Homo sapiens [1] and 69 in the data set listed under Homo sapiens [3]. The IC50 with NCI-H1975 was determined as 60 nM; in the data set on A-431, 4130 nM; in data set [4], 0.4 nM; in data set [5], 13 nM. In addition, the solubility in data set [2] came out at 184 µg/mL (≈ 307 µM).
Regarding `C=CC(=O)Nc1cccc(-n2c(=O)n(CC)c(=O)c3cnc(Nc4ccc(N5CCC(N(C)C)CC5)cc4OC)nc32)c1`, the Ratio IC50 in the data set listed under Homo sapiens [1] was determined as 44. Also, the 50% inhibitory concentration (IC50) with NCI-H1975 is 175 nM; with A-431 it was more than 10000 nM; in data set [4] it was 2.5 nM; in data set [5], 111 nM. Also, in data set [2], the solubility came out at 229 µg/mL (≈ 392 µM).
As for `C=CC(=O)Nc1cccc(-n2c(=O)n(Cc3ccccc3)c(=O)c3cnc(Nc4ccc(N5CCC(N(C)C)CC5)cc4OC)nc32)c1`, the Ratio IC50 came out at 0.6 in the data set filed under Homo sapiens [1] and 12 in the data set filed under Homo sapiens [3]. For the same compound, the 50% inhibitory concentration (IC50) in the data set on NCI-H1975 worked out at 278 nM; with A-431, 3300 nM; in data set [4], 1.9 nM; in data set [5], 1.2 nM. Besides, the solubility in data set [2] is 137 µg/mL (≈ 212 µM).
On to `C=CC(=O)Nc1cccc(-n2c(=O)n(CCc3ccccc3)c(=O)c3cnc(Nc4ccc(N5CCC(N(C)C)CC5)cc4OC)nc32)c1`, for which the Ratio IC50 was determined as 0.7 in the data set filed under Homo sapiens [1] and 11 in the data set filed under Homo sapiens [3]. Moreover, the IC50 in the data set with NCI-H1975 turned out to be 189 nM; in the data set with A-431, 2040 nM; in data set [4] it was 1 nM; in data set [5], 0.7 nM. The concentration in solution in data set [2] (solubility) was 99 µg/mL (≈ 150 µM).
In the case of `C=CC(=O)Nc1cccc(-n2c(=O)n(CCCc3ccccc3)c(=O)c3cnc(Nc4ccc(N5CCC(N(C)C)CC5)cc4OC)nc32)c1`, the figures for the Ratio IC50 in the data set filed under Homo sapiens [1] and in the data set listed under Homo sapiens [3] were 2.7 and 4.1, respectively. In addition, the IC50 was found to be 358 nM with NCI-H1975, 1460 nM in the data set on A-431, 1.4 nM in data set [4] and 3.8 nM in data set [5]. Besides, the solubility in data set [2] stood at 104 µg/mL (≈ 154 µM).
Regarding `C=CC(=O)Nc1cccc(-n2c(=O)n(C(C)C)c(=O)c3cnc(Nc4ccc(N5CCC(N6CCN(C)CC6)CC5)cc4OC)nc32)c1`, the Ratio IC50 turned out to be 17 in the data set listed under Homo sapiens [1] and 9 in the data set filed under Homo sapiens [3]. Also, the 50% inhibitory concentration (IC50) in the data set with NCI-H1975 came out at 154 nM; with A-431, 1380 nM; in data set [4], 14 nM; in data set [5] it was 240 nM. Further, the concentration in solution in data set [2] (solubility) was 121 µg/mL (≈ 185 µM).
With `C=CC(=O)Nc1cccc(-n2c(=O)n(C)c(=O)c3cnc(Nc4ccc(N5CCC(N(C)C)CC5)cc4OC)nc32)c1`, the IC50 with NCI-H1975 was 230 nM; with A-431 it was 3890 nM. The same compound yielded a solubility in data set [2] of 531 µg/mL (≈ 931 µM).

One may read the IC50 as the concentration at which inhibition is half-maximal. For orientation: solubility means how much of the substance goes into solution per volume.

These data come from ChEMBL document CHEMBL4118273, “Design, Synthesis, and Biological Evaluation of Pyrimido[4,5- d]pyrimidine-2,4(1 H,3 H)-diones as Potent and Selective Epidermal Growth Factor Receptor (EGFR) Inhibitors against L858R/T790M Resistance Mutation” (J Med Chem, 2018).
